Results on one compound are retold here after ChEMBL document CHEMBL4270646, “Novel antimalarial chloroquine- and primaquine-quinoxaline 1,4-di-N-oxide hybrids: Design, synthesis, Plasmodium life cycle stage profile, and preliminary toxicity studies” (Eur J Med Chem, 2018).

SMILES strings stand for the structures.

One data set has as its system Plasmodium yoelii. In words: Antiplasmodial activity against Plasmodium yoelii 17XNL sporozoites infected in BALB/c mouse assessed as decrease in parasitaemia in blood at 100 mg/kg, po measured at day 4 by […] relative to control. Set-up: scale not given: the % may be the effect or the level left. The format is functional. The essentials:
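BALB/c mice (6-8 weeks, 20-23 g), n=4 per hybrid group and n=5 per control. Dosed orally at 100 mg/kg (100 µL) on days -1, 0, +1 and +2. Vehicle was DMSO 100%; primaquine diphosphate given at 30 mg/kg daily. On day 0, 5 x 10^3 cryopreserved P. yoelii 17XNL sporozoites injected i.v. Parasitaemia read by Giemsa smear and SYBR Green flow cytometry. Groups compared by Kruskal-Wallis test.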
In general terms: Flow cytometry measures light scatter and fluorescence of single cells or particles in a stream.

Data set [1] is described as follows: Genotoxicity in Salmonella typhimurium TA1535 harboring pSK1002 assessed as umu gene induction at 0.001 to 0.063 mg/ml after 4 hrs in absence of Sprague-Dawley rat liver S9 fraction by beta-galactosidase reporter gene assay relative to control. It is filed as toxicity, organism-based. As to conditions: salmonella enterica subsp. enterica serovar typhimurium; read-out: FC. The gist of the method: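 SOS/umu test, 4 h at 37°C, with S9 mix or PBS. Positive controls 4-NQO (2.5 µg/mL final, no S9) and 2-AA (0.0125 mg/mL final, with S9). Aliquots incubated with ONPG 0.9 mg/mL in B-buffer for 30 min at 28°C, then stopped with 1 M Na2CO3. Activity calculated as A420/A600. Induction factor is the ratio to the DMSO control; genotoxic if ≥2 at ≥80% survival.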
Background: A reporter such as luciferase makes a cellular process visible.

A further data set concerns Mus musculus. In words: Acute toxicity in BALB/c mouse assessed as appearance of clear and bright eyes at 300 to 500 mg/kg, po administered as single dose measured every day for 14 days. The format is organism-based. The conditions noted are these: in vivo, 336 h. The essentials:
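Female BALB/c mice, 6-8 weeks old, 20-23 g, in groups of three. Single oral dose of 300 or 500 mg/kg; vehicle DMSO 100% given to controls. Mice watched for signs of toxicity for 4 h after dosing. Physical appearance, injury, pain and illness recorded daily for 14 days. Euthanasia in a CO2 chamber on day 14 or earlier if suffering.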

For `COc1cc(NC(C)CCCNC(=O)c2c(C)[n+]([O-])c3ccccc3[n+]2[O-])c2ncccc2c1` (stereo not drawn), the values for the Activity in the data set with Plasmodium yoelii and with Mus musculus were 95.97% and “Non-Toxic”, respectively. Further, in data set [1], the fold induction at 4 h was below 2.
